Among the data in PubChem BioAssay are viability values, retold here.

Active and inactive are the calls of the source.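 Rule for the calls, unless noted: active = viability at or under a set limit in both replicates, limit being median viability minus 3 SD (cut at about 48% in these data, passing the limit was not always enough); inconclusive = at or under the limit in just one replicate; inactive = at or above the limit in both replicates.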

One assay in a line: HUVEC growth inhibition – cell-based, human, primary screen (AID 575;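 active = viability at or below 30% in both replicate assays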;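 note: 100% = median of untreated cell wells with 0.1% DMSO on each plate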). As to conditions: HUVEC proliferation, CellTiter-Glo luminescence, 72 h; at 10 µM; hits give low values. In short, it runs like this:
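system = HUVEC primary cells | amount = 1250 cells/well | buffer or medium = supplemented EBM, 2% fetal bovine serum | dosing = single-point 10 µM, DMSO 0.1% final | times = 72 h compound incubation | detection = CTG luminescence | read-out = % viability relative to median vehicle-well signal on each plate | control set = vehicle and MePR control wells | format = collagen-coated 384-well format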
A word on the viability: it is a read-out of living cells in per cent, often relative to untreated cells. In the case of `O=C1c2cccnc2C(=O)N1c1cccc(-c2nc3ccccc3o2)c1`, the viability was 111% (inactive). Consider `COc1ccc(S(=O)(=O)Nc2ccc3c(c2)OCO3)cc1Cl`, for which the viability was 12.9% (active).

For `CC1CC(C)CN(CCCNC(=O)c2ccc3c(c2)NC(=O)C(N2CCCCC2)S3)C1` (stereo unspecified), the viability was 88.6% (inactive). For the molecule `Cc1cc(NC(=O)C2CCCC2)nc2c1c(=O)oc1ccccc12`, the viability is 60.3% (inactive). Take `Cc1cccc(NC(=O)CN(C)S(=O)(=O)c2ccccc2)n1`: the viability is 107% (inactive). For `O=C1c2ccccc2C(=O)N1CCCCN1CCN(CCCCN2C(=O)c3ccccc3C2=O)CC1`, the viability is 93% (inactive).

As for `CCOC(=O)c1sc(NS(=O)(=O)c2ccc(NC(C)=O)cc2)nc1C`, the viability was 112% (inactive). Regarding `O=C(NCc1ccc(F)cc1)c1cc(-c2ccco2)on1`, the viability is 93.4% (inactive). On to `COc1cccc(C(=O)Nc2cccc(C(=O)N3CCOCC3)c2)c1`, for which the viability was 97.1% (inactive). In the case of `Cc1nc(SCC(=O)c2c[nH]c3ccccc23)n[nH]1`, the viability is 81.1% (inactive). On the same count and under the same terms, for `CCOC(=O)C1CCN(S(=O)(=O)c2cccc(-c3csc(C)n3)c2)CC1` the value was 101% (inactive).

For the molecule `COc1ccc2c(c1)CCc1c(C(=O)N3CC4(C)CC3CC(C)(C)C4)noc1-2` (stereo unspecified), the viability is 52.3% (inactive).

As to `C=CCn1c(SCc2cc(=O)n3ccsc3n2)nnc1C1CCCCC1`, the viability is 93.1% (inactive). In the case of `CCOC(=O)C1C(=O)NC(SCC(=O)Nc2nccs2)=C(C#N)C1c1ccccc1OCC` (stereo unspecified), the viability was 76.2% (inactive). With `Cc1ccc(-c2nc(-c3cccnc3)no2)c(C)c1`, the viability was 78.9% (inactive). As to `COC(=O)c1[nH]c(C)c(/C(O)=C2\C(=O)C(=O)N(CCCN3CCOCC3)C2c2ccccn2)c1C` (stereo unspecified), the viability is 109% (inactive).

Take `CCOc1ccccc1NC(=O)CCSc1nc2n[nH]c(C)c2c(=N)n1-c1ccccc1Cl`: the viability is 39.2% (inactive). Regarding `CC(=O)c1cc(-c2ccccc2)n(CC(=O)N2CCN(C3CCCC3)CC2)c1C`, the viability was 98.7% (inactive). `O=c1ccn(Cc2ccccc2Cl)cc1`: the viability is 99.9% (inactive). Still for that read-out and setting: to `COC(=O)c1c(C(=O)OC)n(CCCN)c2ccc(C)cc12` belongs 89.1% (inactive). Still for that read-out and setting: to `CN(CC(=O)Nc1ccccc1Cl)C(=O)COC(=O)CNC(=O)c1ccc(Br)o1` belongs 95.4% (inactive); to `O=C(CN1C(=O)CC(c2ccccc2)=Nc2ccccc21)NCc1ccco1`, 99.2% (inactive).

A short description of another assay: growth inhibitors of H69AR lung tumor, primary screen, human, duplicate replicates (AID 580).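 Note: 100% = mean luminescence of untreated wells and 0% = no signal.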 As to conditions: H69AR lung tumor cells viability, ATP luminescence, 72 h; at 10 µM; hits give low values.
With `CC1(C)CC(=O)C2=C(C1)N(Cc1ccco1)C(=O)C2(NC(=O)C1CCCCC1)C(F)(F)F` (stereo unspecified), the viability was 92.1% (inactive). For `C=CCn1c(=S)[nH]c2nc3c(cc2c1=O)COC(C)(C)C3`, the viability was 77.8% (inactive).

On to `CC(=O)Nc1ccc(S(=O)(=O)N(CC(=O)O)Cc2ccccc2)cc1`, for which the viability was 97.7% (inactive). For `Cc1cccc2cc(C#N)c(SCCN3CCCCC3)nc12`, the viability was 68.2% (inactive).

For the molecule `CSc1nnc(-c2cnccn2)n1C`, the viability was 90.7% (inactive). Take `COc1ccccc1NC1=NC2(CCCC2)N=C(N)N1`: the viability was 99.7% (inactive). Take `CC(C)C(c1nnnn1C1CCCC1)N1CCCc2ccccc21` (stereo unspecified): the viability was 84.5% (inactive).

For `COc1cc(NC(=O)c2cc(-n3cnnc3)ccc2Cl)cc(OC)c1`, the viability is 104% (inactive). Still for that read-out and setting: for `Cc1ccc(OCc2nnc(SCC(=O)N3CCOCC3)n2C)cc1` the value was 106% (inactive); for `CCc1nc(C)ccc1OCC(=O)O`, 93% (inactive). Take `CCCOc1ccc(N2C(=O)CC(NCCCN3CCC(C(N)=O)CC3)C2=O)cc1` (stereo unspecified): the viability is 88.6% (inactive).

For `CC1CCCCN1CCNS(=O)(=O)c1ccc2c(c1)oc(=O)n2C` (stereo unspecified), the viability was 108% (inactive). With `COc1cccc(C(c2nnnn2Cc2ccccc2)N2CCN(C(=O)c3ccco3)CC2)c1OC` (stereo unspecified), the viability was 82.3% (inactive). Still for that read-out and setting: to `COc1ccc(S(=O)(=O)N2CCC(C(=O)NCc3ccco3)CC2)cc1` belongs 86.6% (inactive); to `CSC1CCCCC1(O)CSc1nc2c(cc1C#N)CCCC2` (stereo unspecified), 92.6% (inactive). In the case of `CCSc1nnc(NC(=O)c2cc(C)oc2C)s1`, the viability is 99.7% (inactive). On to `COC(=O)c1ccc(CN(c2ccccc2OC)S(=O)(=O)c2cccs2)o1`, for which the viability is 86.2% (inactive). As to `O=C1c2cccnc2C(=O)N1c1cccc(-c2nc3ccccc3o2)c1`, the viability was 92.9% (inactive). In the case of `COc1ccc(S(=O)(=O)Nc2ccc3c(c2)OCO3)cc1Cl`, the viability was 87.3% (inactive).

As to `CC1CC(C)CN(CCCNC(=O)c2ccc3c(c2)NC(=O)C(N2CCCCC2)S3)C1` (stereo unspecified), the viability is 87.8% (inactive). In the case of `Cc1cc(NC(=O)C2CCCC2)nc2c1c(=O)oc1ccccc12`, the viability is 62.8% (inactive). As for `Cc1cccc(NC(=O)CN(C)S(=O)(=O)c2ccccc2)n1`, the viability was 95.2% (inactive). With `O=C1c2ccccc2C(=O)N1CCCCN1CCN(CCCCN2C(=O)c3ccccc3C2=O)CC1`, the viability was 97.5% (inactive). As to `CCOC(=O)c1sc(NS(=O)(=O)c2ccc(NC(C)=O)cc2)nc1C`, the viability was 96% (inactive). On to `O=C(NCc1ccc(F)cc1)c1cc(-c2ccco2)on1`, for which the viability was 92.5% (inactive).

For `COc1cccc(C(=O)Nc2cccc(C(=O)N3CCOCC3)c2)c1`, the viability was 90.1% (inactive). Regarding `Cc1nc(SCC(=O)c2c[nH]c3ccccc23)n[nH]1`, the viability is 95.9% (inactive).

With `CCOC(=O)C1CCN(S(=O)(=O)c2cccc(-c3csc(C)n3)c2)CC1`, the viability was 90.4% (inactive).

With `COc1ccc2c(c1)CCc1c(C(=O)N3CC4(C)CC3CC(C)(C)C4)noc1-2` (stereo unspecified), the viability was 75.1% (inactive). As for `C=CCn1c(SCc2cc(=O)n3ccsc3n2)nnc1C1CCCCC1`, the viability was 96.7% (inactive). Regarding `CCOC(=O)C1C(=O)NC(SCC(=O)Nc2nccs2)=C(C#N)C1c1ccccc1OCC` (stereo unspecified), the viability was 71.3% (inactive). As for `Cc1ccc(-c2nc(-c3cccnc3)no2)c(C)c1`, the viability is 90.1% (inactive). As for `COC(=O)c1[nH]c(C)c(/C(O)=C2\C(=O)C(=O)N(CCCN3CCOCC3)C2c2ccccn2)c1C` (stereo unspecified), the viability was 104% (inactive).

As for `CCOc1ccccc1NC(=O)CCSc1nc2n[nH]c(C)c2c(=N)n1-c1ccccc1Cl`, the viability was 16.9% (active). Regarding `CC(=O)c1cc(-c2ccccc2)n(CC(=O)N2CCN(C3CCCC3)CC2)c1C`, the viability is 80.5% (inactive). For the molecule `O=c1ccn(Cc2ccccc2Cl)cc1`, the viability is 88.2% (inactive). As for `COC(=O)c1c(C(=O)OC)n(CCCN)c2ccc(C)cc12`, the viability was 89.7% (inactive). As to `CN(CC(=O)Nc1ccccc1Cl)C(=O)COC(=O)CNC(=O)c1ccc(Br)o1`, the viability was 104% (inactive).

Take `O=C(CN1C(=O)CC(c2ccccc2)=Nc2ccccc21)NCc1ccco1`: the viability is 92.3% (inactive).
